The values below come from ChEMBL document CHEMBL1126315, “Pyrrolobenzodiazepines and related systems. 2. Synthesis and biological properties of isonoraptazepine derivatives” (1992).

Common to all, as to type: functional
Assay [1] deals with Mus musculus. The experiment in a line: Total number of falls in 100 seconds after intraperitoneal administration of 75 mg/Kg in mice by rotarod test. A digest of the protocol: (§1)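 Mice (Swiss inbred, 5 male + 5 female per group) dosed ip in 1% Tween 80; Rota-Rod motor coordination assessed 80 min later. Falls counted over a 100 s observation period. Mean ± SEM vs vehicle controls, Dunnett t test.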

For assay [2], the system named is Mus musculus. Put plainly: Total number of explored holes in 5 minutes after intraperitoneal administration of 75 mg/Kg in mice. The gist of the method: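 Hole-board exploration at 65 min after ip dosing (1% Tween 80 vehicle) in Swiss inbred mice, 10 per group (5 male, 5 female). Holes explored counted by infrared detector below the hole lines over 5 min. Mean ± SEM vs vehicle controls, Dunnett t test.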

Assay [3] relates to Mus musculus. Put plainly: Rotation number in mice was determined at 15 minutes after a dose of 10 mg/Kg. A digest of the protocol: (§2)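 Nomura water-wheel test: Swiss inbred mice (5 male, 5 female per group) dosed ip in 1% Tween 80, placed in a water tank with central wheel 1 h later. Wheel rotations counted by photointerrupter on the shaft, read at 9, 12 and 15 min. Mean ± SD vs vehicle controls.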

For assay [4], the system named is Mus musculus. The experiment in a line: Rotation number in mice was determined at 9 minutes after a dose of 10 mg/Kg. A digest of the protocol:
as §2

Assay [5] has as its system Mus musculus. The experiment in a line: Total number of movements in 5 minutes after intraperitoneal administration of 75 mg/Kg in mice. A digest of the protocol:
(§3)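 Open-field spontaneous activity 60 min after ip dosing in 1% Tween 80; Swiss inbred mice, 10 per group (5 male, 5 female), placed singly in 19 × 25 cm cages and monitored continuously for 5 min. Total movements as mean ± SEM vs vehicle controls.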

Assay [6] deals with Mus musculus. Put plainly: Rotation number in mice was determined at 12 minutes after a dose of 10 mg/Kg. The gist of the method: as §2
For assay [7], the system named is Mus musculus. Put plainly: Myorelaxant action (time in seconds on the horizontal wire with forelegs) after intraperitoneal administration of 75 mg/Kg in mice by traction test. The gist of the method: (§4)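 Traction test on Swiss inbred mice, 10 per group (5 male, 5 female), dosed ip in 1% Tween 80; run 70 min after dosing. Time for animals to place hind legs on horizontal wire recorded in seconds. Mean ± SEM vs vehicle-treated controls, Dunnett t test.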

Assay [8] has as its system Mus musculus. Put plainly: Compound was tested for total number of falls in 100 seconds after intraperitoneal administration of 37.5 mg/Kg in mice by rotarod test. A digest of the protocol: as §1
Assay [9] concerns Mus musculus. The experiment in a line: Compound was tested for myorelaxant action (time in seconds on the horizontal wire with forelegs) after intraperitoneal administration of 37.5 mg/Kg in mice by traction test. A digest of the protocol: as §4
For assay [10], the system named is Mus musculus. The experiment in a line: Compound was tested for total number of movements in 5 minutes after intraperitoneal administration of 37.5 mg/Kg in mice. The gist of the method:
as §3

Assay [11] relates to Mus musculus. The experiment in a line: Compound at an intraperitoneal dose of 10 mg/Kg was tested for the inhibition of abdominal constriction in mice. The note with it: Abdomen, ip. The gist of the method: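 Swiss inbred mice (25 ± 3 g), 10 per group (5 male, 5 female), given compound ip in 1% Tween 80. Clonidine 0.1 mg/kg po 30 min later, then phenylquinone 3.75 mg/kg ip in 5% aqueous ethanol 20 min after that. Writhing counted by observer over 10 min starting 5 min post-injection; % inhibition relative to controls.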

In assay [12] the test system is Mus musculus. The experiment in a line: Writhing number was determined against clonidine induced analgesia by the compound at an intraperitoneal dose of 10 mg/Kg in mice.
Assay [13] relates to Mus musculus. The experiment in a line: Compound was tested for total number of falls in 100 seconds after intraperitoneal administration of 10 mg/Kg in mice by rotarod test. The gist of the method: (§5)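 Swiss inbred mice (25 ± 3 g), groups of 10 (5 male, 5 female), given drug ip in 1% Tween 80; vehicle-treated controls. Single sequence per animal: open-field movements counted over 5 min at 60 min, hole-board explorations (infrared counting, 5 min) at 65 min, traction-test wire time at 70 min, Rota-Rod falls over 100 s at 80 min. Mean ± SEM, Dunnett t test.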

Assay [14] relates to Mus musculus. Put plainly: Compound was tested for total number of explored holes in 5 minutes after intraperitoneal administration of 10 mg/Kg in mice. The gist of the method: as §5
Assay [15] has as its system Mus musculus. Put plainly: Rotation number in mice was determined at 15 minutes after a dose of 2.5 mg/Kg. A digest of the protocol:
(§6)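 Nomura water-wheel test in Swiss inbred mice (25 ± 3 g), groups of 10 (5 male, 5 female). Drug given ip in 1% Tween 80, single dose. Mouse placed in a water tank with a central wheel 1 h after dosing. Wheel rotations counted by photointerrupter, read at 9, 12 and 15 min. Mean ± SD versus vehicle controls.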

Assay [16] deals with Mus musculus. The experiment in a line: Rotation number in mice was determined at 15 minutes after a dose of 5 mg/Kg. The gist of the method:
as §6

The test system of assay [17] is Mus musculus. The experiment in a line: Rotation number in mice was determined at 9 minutes after a dose of 2.5 mg/Kg. The gist of the method: as §6
For assay [18], the system named is Mus musculus. Put plainly: Rotation number in mice was determined at 9 minutes after a dose of 5 mg/Kg. The gist of the method: as §6
The subject of assay [19] is Mus musculus. Put plainly: Compound was tested for total number of movements in 5 minutes after intraperitoneal administration of 10 mg/Kg in mice. The gist of the method: as §5
In assay [20] the test system is Mus musculus. Put plainly: Rotation number in mice was determined at 12 minutes after a dose of 2.5 mg/Kg. A digest of the protocol: as §6
Assay [21] relates to Mus musculus. The experiment in a line: Rotation number in mice was determined at 12 minutes after a dose of 5 mg/Kg. The gist of the method: as §6
Assay [22] has as its system Mus musculus. Put plainly: Compound was tested for myorelaxant action (time in seconds on the horizontal wire with forelegs) after intraperitoneal administration of 10 mg/Kg in mice by traction test. A digest of the protocol:
as §5

As for `CN1CC(=O)N2Cc3ccccc3-n3cccc3C2C1` (stereo unspecified), in assay [1], the Activity was determined as 8.7. In addition, the Exploratory activity in assay [2] was 13. The Rotation number in [3] is on record as 10; in [4], 17; in assay [6], 14. In addition, in assay [5], the Spontaneous motor activity turned out to be 90. Besides, the Time in [7] came out at 1 s.

Regarding `CCN1CC(=O)N2Cc3ccccc3-n3cccc3C2C1` (stereo unspecified), the Activity in assay [1] is on record as 0.4. The Exploratory activity in [2] was determined as 9.8. In addition, the Rotation number in assay [3] turned out to be 22; in assay [4] it was 22; in [6] it was 17. In assay [5], this compound had a Spontaneous motor activity of 285. In assay [7], this compound displayed a Time of 2.1 s.

For the compound `CC(=O)N1CCN2Cc3ccccc3-n3cccc3C2C1` (stereo unspecified), the Rotation number in [3] worked out at 17; in assay [4] it was 21; in assay [6], 23.

For the compound `O=C1CN(Cc2ccccc2)CC2c3cccn3-c3ccccc3CN12` (stereo unspecified), the figures for the Rotation number in [3], in [4] and in assay [6] were 31, 45 and 41, respectively.

Compound `c1ccc2c(c1)CN1CCNCC1c1cccn1-2` (stereo unspecified) returned an Activity in assay [8] of 3. For the same compound, the Rotation number in assay [3] is 12; in [4], 17; in [6], 10. This compound also gave a Time in [9] of 4.9 s. Besides, in assay [10], the Spontaneous motor activity was 111.

`O=C1CC2c3cccn3-c3ccccc3CN2C(=O)CN1` (stereo unspecified) registered an Activity in assay [1] of 0.6. The Exploratory activity in assay [2] stood at 17.2. Also, the Rotation number in assay [3] came out at 27; in [4] it was 35; in [6], 27. Further, in [5], the Spontaneous motor activity came out at 173. Also, the Time in [7] amounted to 2.3 s.

Regarding `O=C1CN(Cc2ccc(Cl)cc2)CC2c3cccn3-c3ccccc3CN12` (stereo unspecified), at 10 mg/kg the inhibition in vivo in assay [11] was 63%. This compound also came in with a Writhing number in assay [12] of 8.

`O=C1CN(Cc2ccc(F)cc2)CC2c3cccn3-c3ccccc3CN12` (stereo unspecified) came in with an Activity in assay [1] of 1.8. Further, the Exploratory activity in assay [2] came to 6. The same compound came in with a Spontaneous motor activity in assay [5] of 178. The same compound yielded a Time in assay [7] of 4.2 s.

On to `O=C(c1ccc(Cl)cc1)N1CCN2Cc3ccccc3-n3cccc3C2C1` (stereo unspecified), for which the figures for the Rotation number in [3], in [4] and in [6] were 7, 7 and 6, respectively.

On to `CC(=O)N1CC(=O)N2Cc3ccccc3-n3cccc3C2C1` (stereo unspecified), for which the Activity in [1] amounted to 1. Further, in [2], the Exploratory activity is listed as 10.7. Further, the Rotation number in assay [3] is listed as 49; in assay [4], 54; in [6], 57. The same compound registered a Spontaneous motor activity in assay [5] of 121. The same compound gave a Time in assay [7] of 3.5 s.

`CCN1CCN2Cc3ccccc3-n3cccc3C2C1` (stereo unspecified) returned an Activity in assay [1] of 1.1. For the same compound, the Exploratory activity in [2] worked out at 7.6. For the same compound, the figures for the Rotation number in [3], in assay [4] and in [6] were 24, 30 and 27, respectively. The compound also gave a Spontaneous motor activity in [5] of 188. In assay [7], this compound returned a Time of 3.1 s.

`Clc1ccc(CN2CCN3Cc4ccccc4-n4cccc4C3C2)cc1` (stereo unspecified): the Activity in assay [1] is listed as 2.1. Further, the Exploratory activity in assay [2] came to 9.3. Moreover, the Rotation number in assay [3] was determined as 11; in [4], 22; in assay [6], 14. This compound also yielded a Spontaneous motor activity in [5] of 142. Further, the Time in assay [7] stood at 2 s.

On to `CN1CCN2c3ccccc3Cn3cccc3C2C1` (stereo unspecified) [APTAZAPINE], for which the Activity in [13] is listed as 5; in assay [1], 6.5. Also, the Exploratory activity in [14] is recorded as 8.8; in assay [2] it was 0.5. Also, the Rotation number was determined as 2 in [3]; 2 in [15]; 2 in assay [16]; 8 in assay [4]; 12 in [17]; 5 in assay [18]. In addition, the Rotation number stood at 5 in assay [6], 3 in [20] and 8 in assay [21]. The Spontaneous motor activity in assay [19] amounted to 168; in [5], 59. Further, the inhibition in vivo at 10 mg/kg in [11] worked out at 14%. Moreover, in assay [12], the Writhing number amounted to 18. The figures for the Time in assay [22] and in assay [7] were 2.5 s and 8.1 s, respectively.

`O=C1CNCC2c3cccn3-c3ccccc3CN12` (stereo unspecified): the Rotation number is recorded as 10 in [3], 15 in assay [4] and 17 in assay [6].

Regarding `C=CCN1CCN2Cc3ccccc3-n3cccc3C2C1` (stereo unspecified), the Rotation number in assay [3] was found to be 14; in assay [4] it was 16; in assay [6] it was 16.

With `CN1CCN2Cc3ccccc3-n3cccc3C2C1` (stereo unspecified), in [1], the Activity is given as 5. For the same compound, the Exploratory activity in [2] turned out to be 3.8. For the same compound, the Rotation number in assay [3] was 11; in assay [4], 21; in [6] it was 16. This compound displayed a Spontaneous motor activity in assay [5] of 96. In assay [7], this compound showed a Time of 4.4 s.

On to `CN(C)CCCN1c2ccccc2CCc2ccccc21` [IMIPRAMINE], for which the Activity in assay [8] is 4.8. Further, the Rotation number in assay [3] stood at 36; in assay [4], 48; in [6], 40. For the same compound, in assay [11], the inhibition in vivo at 10 mg/kg amounted to 100%. The compound further yielded a Time in assay [9] of 5.7 s. Further, the Spontaneous motor activity in assay [10] came to 183.

With `O=C1NCC(=O)N2Cc3ccccc3-n3cccc3C12` (stereo unspecified), the Activity in assay [1] was 2.5. For the same compound, the Exploratory activity in [2] turned out to be 14.7. The Rotation number in assay [3] worked out at 11; in assay [4], 18; in [6] it was 15. For the same compound, the Spontaneous motor activity in assay [5] came to 247. This compound showed an inhibition in vivo at 10 mg/kg in [11] of 43%. Moreover, the Writhing number in assay [12] is reported as 12. The same compound showed a Time in assay [7] of 5.5 s.
